# The list is not random: actives were taken first. Their share in the collection is about 3.8%.
# MrgX1 agonist: agonists of human MrgX1 receptor | Q96LB2 | MrgX1-HEK293 cells, Fluo-4 calcium fluorescence, agonist mode; hits give high values | B-score at 10 µM | actives 0.44% (n = 310,000) | AID 588627;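 active means calcium response B-score plate-corrected fluorescence ratio at least 3 library SD, with starting fluorescence B-score inside 5 SD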
# Target sequence (Q96LB2 whole entry, looked up): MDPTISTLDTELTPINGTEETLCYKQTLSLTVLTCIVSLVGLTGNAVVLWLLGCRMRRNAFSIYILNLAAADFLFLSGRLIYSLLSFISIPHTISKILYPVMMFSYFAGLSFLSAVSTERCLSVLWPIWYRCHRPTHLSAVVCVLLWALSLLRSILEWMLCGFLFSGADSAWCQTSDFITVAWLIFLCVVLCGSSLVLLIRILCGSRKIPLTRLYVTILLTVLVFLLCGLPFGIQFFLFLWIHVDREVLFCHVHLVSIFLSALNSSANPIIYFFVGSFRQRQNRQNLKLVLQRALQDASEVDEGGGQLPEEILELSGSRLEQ
#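 Assay system: stable human MrgX1 HEK293 cell line. Quantity: 15,000 cells per well. Schedule: cells plated overnight, dye loaded 0.5 h 37 °C, 0.5 h room temperature. Detection: Fluo-4 NW calcium-flux fluorescence, kinetic read. Read-out basis: peak-minus-minimum fluorescence over baseline, converted to B scores. Control set: positive and negative control wells on each plate.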
# RGS4 block: human RGS4 inhibition; P49798; HEK293 M3R/RGS4 inducible, Fluo-4 calcium flux; hits give high values; triggered by carbachol at its EC20; B-score at 10 µM; actives 0.45% (n = 310,000); AID 463165;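 active means B-score, a plate-corrected calcium signal, over three deviations above library mean, with baseline fluorescence within five deviations of library mean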;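 further: RGS4 expression induced by doxycycline in cells with stable M3 receptor; B-score is computed from the integrated fluorescence ratio over baseline after carbachol; higher B-score means a larger calcium signal and so more RGS4 inhibition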
# Target sequence (P49798 whole entry, looked up): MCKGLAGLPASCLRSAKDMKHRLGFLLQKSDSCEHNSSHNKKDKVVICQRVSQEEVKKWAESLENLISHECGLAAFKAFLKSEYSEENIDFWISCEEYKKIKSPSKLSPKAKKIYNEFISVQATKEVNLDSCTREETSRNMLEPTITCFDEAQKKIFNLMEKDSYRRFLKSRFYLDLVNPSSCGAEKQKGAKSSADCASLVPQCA
# MrgX1 antagonist: antagonists of human MrgX1 receptor; B-score at 10 µM; Q96LB2; MRGX1-HEK293 calcium flux, Fluo-4, BAM8-22 antagonism; hits give low values; actives 1.3% (n = 310,000);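 active means calcium-response B-score plate-corrected more than 3 library SD below zero, starting fluorescence within 5 deviations, no agonist response on first addition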;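 further: peak minus trough fluorescence over baseline after final BAM8-22 challenge near maximal dose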
# MrgX1 allo act: allosterically activates human MrgX1 receptor signaling. Q96LB2. MrgX1-HEK293, Fluo-4 calcium flux, FDSS; hits give high values. B-score at 10 µM. actives 0.63% (n = 310,000). AID 588675;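 active means plate-corrected calcium response at least 3 library SD above typical, normal starting fluorescence, not activating the receptor alone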;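 further: compound read alongside a low EC10 to EC30 dose of BAM8-22 agonist; peak minus trough fluorescence over baseline measured at the second addition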
# Hep lipid drop: modulators of hepatic lipid droplet formation | inhibition, % at 6.5 µM | AID 1656 | AML12 mouse hepatocytes, oleate lipid droplets, BODIPY imaging | actives 0.4% (n = 240,000);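 active means lipid droplet intensity inhibited by at least 50%, with more than 500 cells counted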
#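 Test system: AML12 mouse liver cells; schedule: overnight exposure; technique: high-content imaging of BODIPY-stained droplets and DAPI nuclei; read-out: % inhibition of corrected integrated BODIPY droplet signal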
# RGS4 act: RGS4 potentiation or activation | actives 0.92% (n = 310,000) | HEK293 M3R/inducible RGS4, carbachol calcium flux Fluo4; hits give low values | B-score at 10 µM;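 active means B-score of the integrated calcium signal more than 4 SD below the library mean, with starting fluorescence not abnormally high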;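 further: negative B-score means reduced calcium response which marks RGS4 activation or potentiation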
#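 Test system: HEK293 cells with stable M3R and inducible RGS4; also added: carbachol at ECmax as muscarinic agonist stimulus; schedule: dye loading 30 min 37 °C, buffer rest 30 min RT; technique: kinetic calcium fluorescence imaging with Fluo4-AM dye, 2 µM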
# MrgX1 PAM conf: reconfirmed allosteric activator of human MrgX1 receptor; activation (ratio percentage), % at 10 µM; AID 602413; shares compounds with MrgX1 allo act; MrgX1-HEK293, Fluo-4 calcium fluorescence, FDSS; actives 13% (n = 1,200);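 active means ratio at least 3 SD above the weak peptide control, stable starting fluorescence, no direct agonism earlier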;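 further: compound followed by low BAM8-22 agonist challenge near EC20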
# HEK293 Ca flux: counter-screen for MrgX1 antagonists: effect in parental HEK293 cells | shares compounds with MrgX1 antagonist | Fluo-4 calcium fluorescence, FDSS | fluorescence ratio F(max-min)/F0 at 10 µM | actives 2% (n = 4,000) | AID 624111;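 active means duplicate-averaged calcium fluorescence ratio at least three times the standard deviation of buffer wells, a nonspecific response in parental cells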
# HEK293 Ca counter: MrgX1 allosteric activator counter-screen hit in parental HEK293 cells; fluorescence ratio F(max-min)/F0 at 10 µM; parental HEK293 calcium flux, Fluo-4 fluorescence ratio; hits give high values; actives 0.4% (n = 4,000); AID 624114; shares compounds with MrgX1 antagonist;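 active means calcium fluorescence ratio, averaged over duplicates, at least 3 SD of the buffer-well ratio, meaning a nonspecific response in receptor-free cells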;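 further: untransfected parental HEK293 lacking MrgX1 used as counterscreen for MrgX1 allosteric activators; fluorescence change taken during the second addition on a kinetic imager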
# HEK293 Ca cntr2: counter-screen for MrgX1 activators: effect in parental HEK293 cells. shares compounds with MrgX1 antagonist. Fluo-4 calcium fluorescence (FDSS); hits give high values. actives 8.7% (n = 4,000). fluorescence ratio F(max-min)/F0 at 10 µM;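 active means calcium fluorescence ratio at least three times the spread of buffer wells, meaning a non-specific response in parental cells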
# * marks the source's active call; other numbers are inactive results; i = inactive; / = no result shown.
SMILES,MrgX1 agonist,RGS4 block,MrgX1 antagonist,MrgX1 allo act,Hep lipid drop,RGS4 act,MrgX1 PAM conf,HEK293 Ca flux,HEK293 Ca counter,HEK293 Ca cntr2
O=C(Cn1cc2c(n1)CCCCC2)Nc1ccccc1Br,i,i,i,9.31*,-15.4,i,23.5%*,i,i,i
Cc1cc(-n2c(C)cc(C(=O)CCl)c2C)no1,i,i,i,10.1*,8.5,i,i,i,i,i
CC1(C)CC(=O)c2sc(NS(C)(=O)=O)nc2C1,i,i,i,i,0.4,i,/,/,/,/
CC1CCC(C(C)C)C(OC(=O)CSc2nc(N)cc(=O)[nH]2)C1 (stereo not drawn),i,i,i,i,/,i,/,/,/,/
CC(C)(C)NC(=O)CSc1nnc(C2CC2)n1-c1ccccc1,i,i,i,i,-6.3,i,/,/,/,/
CC(CNC(=O)CN1C(=O)c2cccnc2Oc2ccc(Cl)cc21)c1ccccc1 (stereo not drawn),i,i,i,12.4*,-30.5,i,i,i,i,i
COc1ccc(OC)c(CN2CCN(C(=O)c3cccc(S(=O)(=O)Nc4ccccc4OC)c3)CC2)c1,i,i,i,i,/,i,/,/,/,/
Cc1ccc(-n2c(CCc3ccccc3)n[nH]c2=S)cc1C,i,i,i,6.48*,1.2,i,i,i,i,i
COc1cc(OC)cc(-c2nnc(NC(=O)c3ccc4c(c3)OCCO4)o2)c1,i,i,i,i,17.0,i,/,/,/,/
O=C(Nc1nnc(SCC(=O)N2CCCCC2)s1)c1cccs1,i,i,i,7.07*,/,i,i,i,i,i
Cc1sc(NC(=O)c2cccnc2)nc1-c1ccccc1,i,i,i,10.6*,-3.5,i,i,i,i,i
CCOC(=O)C1C(=O)NC(N2CCCCC2)=NC1c1ccccc1 (stereo not drawn),i,i,i,8.86*,1.9,i,i,i,i,i
Nc1nc(CCl)nc(N(c2ccccc2)c2ccccc2)n1,i,i,i,10.1*,1.3,i,i,i,i,i
CCCCn1c(N)c(N(CC)C(=O)c2ccc(C#N)cc2)c(=O)[nH]c1=O,i,i,i,i,-12.9,i,/,/,/,/
Cc1cc(C)c2c(=O)n(CC(=O)Nc3ccc(Br)c(C)c3)sc2n1,i,i,i,7.05*,4.9,i,i,i,i,i
Cc1cc(Cl)cc(Br)c1OCCCCn1cncn1,i,i,i,6.86*,-8.6,i,i,i,i,i
N#CCc1c(C#N)c(N)nc(Nc2ccccc2)c1C#N,i,i,i,i,4.2,i,/,/,/,/
Cc1c(CNC(=O)C2CC2)c(-n2cccc2)n(Cc2ccccc2)c1C,i,i,i,i,14.6,i,/,/,/,/
Cc1ccc(OCC(=O)Nc2ccccc2N2CCOCC2)c(C)c1,i,i,i,9.91*,/,i,i,i,i,i
CCCCC(=O)NC(=S)Nc1c(C)cc(Br)cc1C,i,i,i,9.27*,1.0,i,i,i,i,i
Cc1ccsc1C(=O)N1CCCC(N(C)Cc2ccccc2)C1 (stereo not drawn),i,i,i,i,0.7,i,/,/,/,/
COc1ccc(OC)c(/C=N/NC(=O)CNC(=O)c2ccc(S(=O)(=O)N3CCOCC3)cc2)c1,i,i,i,i,6.0,i,/,/,/,/
COc1ccc(OC)c(CN2CCN(C(=O)c3ccc(NS(=O)(=O)c4cccc([N+](=O)[O-])c4)cc3)CC2)c1,i,i,i,19.9*,/,i,38.0%*,i,i,i
O=C(Nc1ccc(Cl)cc1)NC1CCCCC1Cc1ccco1 (stereo not drawn),i,i,i,15.2*,/,i,5.5%*,i,i,i
CC(C)Cn1nc(NC(=O)c2cccs2)c2cc3ccccc3nc21,i,i,i,i,-11.0,i,/,/,/,/
SMILES,MrgX1 agonist,RGS4 block,MrgX1 antagonist,MrgX1 allo act,Hep lipid drop,RGS4 act,MrgX1 PAM conf,HEK293 Ca flux,HEK293 Ca counter,HEK293 Ca cntr2
COc1ccc(-n2c(C)cc(-c3csc(N)n3)c2C)cc1,i,i,i,i,-1.1,i,/,/,/,/
CCOC(=O)COc1ccc(Br)cc1/C=C1\SC(N)=NC1=O,i,i,i,i,2.2,i,/,/,/,/
COc1cc(OC)c(C(=O)NCCCn2ccnc2)cc1OC,i,i,i,6.5*,-3.6,i,i,i,i,i
O=c1oc(-c2ccccc2)nc2sc3c(c12)CCCC3,i,i,i,13.1*,18.1,i,i,i,i,i
c1ccc(-c2cc3c(N4CCCCC4)ncnc3s2)cc1,i,i,i,8.89*,7.8,i,i,i,i,i
O=S(=O)(NCCN1CCCC1)c1ccc(Br)cc1,i,i,i,i,-7.9,i,/,/,/,/
COc1cccc(N2CCN(C(=O)/C=C/c3ccco3)CC2)c1,i,i,i,i,13.0,i,/,/,/,/
CCC1(C)OC(=O)NN(c2ccc(C)cc2)C1(C)O (stereo not drawn),i,i,i,i,-15.0,i,/,/,/,/
O=c1c2ccccc2nc(/C=C/c2ccccc2)n1CCCO,i,i,i,11.2*,-10.5,i,i,i,i,i
O=C(Nc1nc(-c2ccccc2)ns1)c1cccs1,i,i,i,7.47*,2.9,i,2.7%*,i,i,i
Cc1ccccc1NC(=O)NC1(C(=O)N2CCC(C(N)=O)CC2)CCCCC1,i,i,i,i,8.5,i,/,/,/,/
CCCCN(C(=O)c1cc2c(s1)CCC2)c1c(N)n(CCCC)c(=O)[nH]c1=O,i,i,i,i,/,i,/,/,/,/
O=C(NCCCN1CCCC1=O)C1CCCO1 (stereo not drawn),i,i,i,i,21.3,i,/,/,/,/
